{"data": "Experimental data of several laboratories", "note": "Each line is one published result; the experiments were not run side by side."}
{"SMILES": "O=C(CCCO)N1N=C(c2c(-c3ccc(Cl)cc3)c3ccccc3[nH]c2=O)CC1c1ccc(Cl)cc1 (stereo not drawn)", "assay": "metabolic stability", "system": "human, liver microsomes", "conditions": "1 µM, 10 min, pH 7.4", "quantity": "compound remaining", "result": "52%"}
{"SMILES": "CC(=O)c1ccc2c(c1)N(CCCN(C)C)c1ccccc1S2", "tested on": "CEM-SS", "assay": "cell growth or viability, XTT", "conditions": "6 days", "quantity": "CC50", "result": "18 µM"}
{"SMILES": "CCC(=O)C[C@H](O)C[C@@H](C)C[C@H](NC(=O)[C@@H]1C[C@H](C)CN1C(=O)/C=C/[C@@H](C)CC)C(=O)N[C@H](C(=O)NC(C)(C)C(=O)N[C@@H](CC(C)C)C(=O)N[C@@H](CC(C)C)C(=O)NC(C)(C)C(=O)NC(C)(C)C(=O)NCCC(=O)N[C@@H](C)CN(C)C)[C@H](O)C(C)C", "tested on": "L6", "assay": "cell growth or viability, resazurin", "conditions": "68 h", "quantity": "IC50", "result": "0.259 µM"}
{"SMILES": "O=[N+]([O-])c1ccc(-c2nc3cccc(O)c3[nH]2)o1", "tested on": "CEM-SS", "assay": "cell growth or viability, resazurin", "conditions": "72 h", "quantity": "CC50", "result": "90 µM"}
{"SMILES": "CCCC(=O)Nc1cccc(NC(=O)c2ccccc2Br)c1", "assay": "chemical stability", "system": "mouse, plasma", "conditions": "5 µM, 5 h, pH 7.4", "quantity": "compound remaining", "result": "2%"}
{"SMILES": "N=C(N)c1ccc(OCCCCCOc2ccc(C(=N)N)cc2)cc1", "tested on": "L6", "assay": "cell growth or viability, resazurin", "conditions": "70 h", "quantity": "IC50", "result": "7.6 µM"}
{"SMILES": "Oc1c(-n2ccnn2)cnn1-c1cc(N2CCOCC2)ncn1", "system": "female monkey, plasma", "conditions": "intravenous, 1 mg/kg", "quantity": "clearance", "result": "0.7 L/h/kg"}
{"SMILES": "Nc1nc(-c2cc(F)cc(NC(=O)Nc3cc(F)cc(-c4c[nH]c(N)n4)c3)c2)c[nH]1", "assay": "metabolic stability", "system": "human, liver microsomes", "conditions": "5 µM, 1 h, pH 7.4", "quantity": "compound remaining", "result": "> 80%"}
{"SMILES": "COc1cccc2c1C(=O)c1c(O)c3c(c(O)c1C2=O)C[C@@](O)(C(=O)CO)C[C@@H]3O[C@H]1C[C@H](N)[C@H](O)[C@H](C)O1", "tested on": "COLO 205", "assay": "cell growth or viability, MTT", "conditions": "48 h", "quantity": "IC50", "result": "0.5 µM"}
{"SMILES": "Nc1ccn([C@@H]2CS[C@H](CO)O2)c(=O)n1", "tested on": "HepG2.2.15", "assay": "cell growth or viability, MTT", "conditions": "6 days", "quantity": "CC50", "result": "> 1000 µM"}
{"SMILES": "C=C(C)[C@H](CC=C(C)C)Cc1c(O)cc(O)c2c1O[C@H](c1ccccc1O)CC2=O", "tested on": "COLO 205", "assay": "cell growth or viability, MTT", "conditions": "48 h", "quantity": "IC50", "result": "28.1 µM"}
{"SMILES": "Nc1nc(-c2ccc(NC(=O)Nc3ccc(-c4c[nH]c(N)n4)c(F)c3)cc2F)c[nH]1", "assay": "metabolic stability", "system": "human, liver microsomes", "conditions": "5 µM, 1 h, pH 7.4", "quantity": "compound remaining", "result": "> 80%"}
